Screening results (PubChem BioAssay)
EWS-Fli inh = inhibitors of EWS/Fli oncoprotein transcriptional activity; A673 NR0B1-luciferase reporter, viability-normalised; inhibition, % at 12.6 µM; hit rate 0.67% among 350,000; AID 651661;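 active = mean inhibition of at least 50% after viability correction, with every replicate also passing that limit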;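 also: firefly luciferase signal divided by Alamar Blue viability fluorescence both relative to DMSO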
FGF22 binding = binders of recombinant human FGF22 by thermal shift | SYPRO orange fluorescence; percent of sucrose octasulfate shift, DMSO zero | activity (Tm shift, normalised), % at 9.99 µM | hit rate 1.5% among 340,000 | AID 651658;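 active = mean Tm shift, scaled 0 neutral to 100 positive control, at about 1.3% or above, every replicate too, limit read from the data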
Target sequence (Q9HCT0 whole entry, looked up): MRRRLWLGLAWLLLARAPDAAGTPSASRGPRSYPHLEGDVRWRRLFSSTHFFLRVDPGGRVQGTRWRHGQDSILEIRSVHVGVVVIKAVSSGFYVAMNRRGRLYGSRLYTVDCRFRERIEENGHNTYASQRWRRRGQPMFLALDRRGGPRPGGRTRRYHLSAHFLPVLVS
PAX8 inh HTS = lowers PAX8-driven luciferase in RMG-I cells. RMG-I TPO-luciferase reporter, SteadyGlo, 24 h. inhibition, % at 12.6 µM. hit rate 1.2% among 360,000. AID 652154;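 active = mean replicate inhibition at least 60% with every replicate also reaching 60%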;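 also: luciferase light reporting Pax8 driven TPO promoter activity; plate controls were median of neutral control wells for no effect and mitoxantrone controls for full effect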
Env fusion inh = HIV envelope-mediated fusion inhibition | HeLa-JRFL Env/CEM21 cell fusion, luciferase | inhibition, % at 12.3 µM | hit rate 1.1% among 360,000;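 active = mean replicate inhibition score of at least 50 and every replicate individually at or above 50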;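 also: 0% = plate neutral controls and 100% = maraviroc near 300 nM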
FN deposition inh = fibronectin deposition inhibition | hit rate 0.086% among 350,000 | AH1F fibroblasts, Alexa488-fibronectin deposition fluorescence, overnight | inhibition, % at 12.6 µM | AID 743247;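 active = mean inhibition across replicates of 30% or more, regardless of how many single replicates reach that level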;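 also: positive control wells lacked labelled fibronectin entirely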
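material = AH1F fibroblast monolayer depositing Alexa488-labelled fibronectin into matrix | amount = 10000 AH1F cells/well | buffer or medium = DMEM plus 2% serum, read in PBS | incubation = 1 h cell adhesion before compound, then overnight fibronectin incubation | detection = fluorescence at 485 nm excitation, 525 nm emission | evaluation = percent inhibition as loss of matrix-bound fibronectin fluorescence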
PGC1a acetyl inh = PGC1a acetylation modulation, inhibitor mode; U2OS PGC1a acetylation, AlphaScreen anti-acetyl-lysine; with virally co-expressed GCN5 acetyltransferase; AID 651687; hit rate 0.17% among 350,000; inhibition, % at 15.6 µM;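 active = every replicate shows inhibition of at least 40%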;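 also: 0% = neutral control wells and 100% = positive control wells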
The depositor's hits bear a star; ? = inconclusive; · = no result shown; [ ] = another dose, or the depositor's remark. The list is not random: actives were taken first. Their share in the collection is about 3.1%.

SMILES	EWS-Fli inh	FGF22 binding	PAX8 inh HTS	Env fusion inh	FN deposition inh	PGC1a acetyl inh
CCOC(=O)c1c(C)[nH]c(C(=O)OCC(=O)NC(C)(C)C)c1C	-5	0	17	4	-5	4
O=C(c1ccccc1)N1N=C(C(F)(F)F)CC1(O)c1ccccc1 (centres undefined)	13	0	-15	-14	-9	0
CCOC(=O)c1[nH]c(C)c(C(=O)OCC(=O)NC(C)c2ccc(F)cc2)c1C (centres undefined)	54*	0	28	·	26	-5
COc1ccc(C#Cc2ccc3c(c2)[C@]2(C(=O)N3)[C@H](C(=O)N3CCN(c4ncccn4)CC3)[C@H]3C(=O)O[C@H](c4ccccc4)[C@H](c4ccccc4)N3[C@@H]2c2ccc(O)cc2)cc1	0	1	6	-20[16.7 µM]	·	-2
O=C(NC1CCCC1)C1C(c2ccc(C(F)(F)F)cc2)=Nc2ccccc2N1C(=O)c1cccc(C(F)(F)F)c1 (centres undefined)	6	0	30	27	-6	·
CNC[C@@H]1Oc2ccc(NS(=O)(=O)c3ccc(F)cc3)cc2CC(=O)N([C@@H](C)CO)C[C@@H]1C	·	0	-16	·	·	-4
O=C(c1ccc(-c2nc3ccccc3s2)s1)N1CCOCC1	77*	0	66*	?	-1	·
CCOc1ccc2nc(NC(=O)CN3CCC(n4nnc5cc(C(F)(F)F)ccc54)CC3)sc2c1	·	·	15	50*	9	9
CCOCc1[nH]c(=S)[nH]c(=O)c1Cc1ccc(OCC)cc1	-1	43*	-3	-78	-7	-5
CN1CCN(C(=O)C[C@@H]2CC[C@@H](NC(=O)Nc3ccccc3F)[C@@H](CO)O2)CC1	5	0	-20	-7[16.7 µM]	23	9
O=C(C[C@H]1C=C[C@H](NC(=O)c2ccc3c(c2)OCO3)[C@H](CO)O1)NCc1ccc(Cl)cc1	-14	0	·	·	·	3
CC1CCc2nc(NC(=O)c3ccc(S(=O)(=O)N4CCCc5ccccc54)cc3)sc2C1 (centres undefined)	·	·	·	·	·	-11
COc1ccc(NC(=O)Nc2ccc3c(c2)C(=O)N([C@@H](C)CO)C[C@H](C)[C@@H](CN(C)Cc2ccc(-c4ccccc4)cc2)O3)cc1	-6	0	·	·	·	-6
O=C(C[C@@H]1C[C@@H]2c3cc(NC(=O)C4CCOCC4)ccc3O[C@@H]2[C@H](CO)O1)NCc1ccccc1F	2	0	-4	71*[16.7 µM]	3	-8
CCCNC(=O)N1CC2(C1)[C@H](c1ccccc1)[C@H](CO)N2C(=O)c1ccncc1	-6	0	5	·	·	4
O=C(Nc1cccc(C(F)(F)F)c1)Nc1ccc(N2CCCC2)c(S(=O)(=O)Nc2ccccc2Cl)c1	·	·	90*	?	-3	·
COC(=O)[C@]12C[C@H](CC(=O)NCc3cccc(C(F)(F)F)c3)C(=O)N(CCC3=CCCCC3)C1=C[C@H](C(C)(C)C)O[C@@H]2C	4	-1	2	101*	1	·
CCNc1cc2c(cc1O)CCC1C2CCC2(C)C(O)CCC12 (centres undefined)	19	0	-7	-29	5	-7
Cc1ccc(CN2CCN(Cc3cn(C(C)C)c4ccccc34)CC2CCO)o1 (centres undefined)	18	0	10	-38	·	-6
CC(=O)Nc1cccc(NC(=O)/C=C/c2ccc(S(=O)(=O)N3CCOCC3)cc2)c1	0	1	18	12	-1	1
CC1=C(c2ccccc2)[N+](=O)C2(CCCCC2)N1[O-]	4	43*	-35	5	-1	·
CCCNC(=O)N1C[C@H](O)COC[C@H]2O[C@H](CC(=O)N3CCCCC3)CC[C@@H]21	-4	0	-5	·	-16	4
Cc1cc2nc(C3CCN(C(=S)NCC(C)C)CC3)[nH]c2cc1C	16	1.9*	-4	2	·	·
Cc1cc(Cl)ccc1OCC(=O)N1CC(C)CC(C)C1 (centres undefined)	·	·	-18	-37	-36	-7
CC1CC2(C)Oc3ccccc3CC2C(C)C1CNCCCN(C)C (centres undefined)	14	43*	48	22	-5	·
SMILES	EWS-Fli inh	FGF22 binding	PAX8 inh HTS	Env fusion inh	FN deposition inh	PGC1a acetyl inh
COc1ccc2c3c(n(C)c2c1)[C@@H](CO)N(C(=O)Nc1ccc(F)cc1)CC31CCN(Cc2cccc(F)c2)CC1	40	0	·	82*[16.7 µM]	·	·
CCCC(=O)Nc1ccc2c(c1)OC[C@@H](C)N(C(=O)CN(C)C)C[C@H](C)[C@@H](OC)CN(C)C2=O	0	0	-3	59*[16.7 µM]	-14	5
Nc1ncnc2c1CN(Cc1ccccc1)CC2	-4	0	-13	-2	6	-4
O=C(Nc1ccccc1Cl)N1CCCN(c2nc(-c3ccccc3)ns2)CC1	19	0	0	39	-4	-8
C[C@@H]1CN([C@@H](C)CO)C(=O)c2cccc(NS(=O)(=O)c3cn(C)cn3)c2O[C@@H]1CN(C)C(=O)Nc1ccc(F)cc1	10	0	9	-12[16.7 µM]	-7	-4
C[C@@H]1CN([C@@H](C)CO)C(=O)c2cc(C#C[C@@H](C)O)cnc2O[C@@H]1CN(C)C(=O)Nc1ccc(F)cc1	-7	0	·	-28[16.7 µM]	-6	-8
COc1ccc(S(=O)(=O)N(C)C[C@@H]2Oc3c(NC(=O)Nc4c(C)noc4C)cccc3C(=O)N([C@H](C)CO)C[C@@H]2C)cc1	2	·	·	-28[16.7 µM]	-2	-1
C[C@@H]1CN([C@H](C)CO)C(=O)c2cccc(NC(=O)Nc3ccc4c(c3)OCO4)c2O[C@@H]1CN(C)C(=O)Nc1ccc(F)cc1	-15	0	-3	-8[16.7 µM]	·	2
C[C@@H](c1ccccc1)N1C[C@H]2CCCN2c2cc(Br)ccc2S1(=O)=O	63*	0	36	-26	-6	-15
C[C@@H]1CCCCO[C@@H](CN(C)S(=O)(=O)c2ccc(Cl)cc2)[C@@H](C)CN([C@@H](C)CO)C(=O)c2cc(NC(=O)c3ccncc3)ccc2O1	4	0	-4	-21[16.7 µM]	0	-6
COc1ccc(C=C2c3ccccc3C(=O)c3ccccc32)c(OC)c1	52*	0	59	-25	-6	-18
C[C@@H]1CN([C@H](C)CO)C(=O)c2cc(NC(=O)Nc3ccc(C(F)(F)F)cc3)ccc2O[C@@H](C)CCCCO[C@H]1CN(C)Cc1ccccc1	77*	-1	113*	66*[16.7 µM]	0	-27
O=C(O)c1ccc(N2C(=O)c3ccccc3C2=O)cc1[N+](=O)[O-]	-11	43*	-10	-22	-1	-7
C[C@@H]1CN([C@H](C)CO)C(=O)c2cc(-c3ccccc3)cnc2O[C@H]1CN(C)Cc1cccnc1	-12	0	·	-4[16.7 µM]	-13	2
COc1ccc(CN(C)C[C@H]2OCCCC[C@H](C)Oc3ccc(NS(=O)(=O)c4ccc(OC)cc4)cc3C(=O)N([C@H](C)CO)C[C@H]2C)cc1	4	0	-4	-76[16.7 µM]	4	-15
COc1cc2c3c(c1OC)C1(C=CC(=NNC(N)=O)C=C1)CC3N(C(C)=O)CC2 (centres undefined)	-19	43*	6	14	-1	·
COc1cccc(C(=O)Nc2ccc3c(c2)OC[C@H](C)N(C(=O)C2CCCC2)C[C@@H](C)[C@H](OC)CN(C)C3=O)c1	8	0	4	·	3	·
